Test results taken from ChEMBL document CHEMBL1158764, “Cytotoxic sesquiterpene lactones from Eupatorium kiirunense, a coastal plant of Taiwan” (2005).
≈ marks a conversion by molar mass, not a printed value.

Key:
Type in all cases: functional
Conditions in all cases: read-out: ED50 (the source's name)
KB = assay: Cytotoxicity against human KB cells by methylene blue staining method
Summary of the method: (§1)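 Tumor cells cultured in RPMI-1640 medium and exposed to test sample for 72 h. Growth inhibition read by methylene blue staining (absorbance). ED50 taken as the concentration giving 50% reduction of absorbance relative to untreated cells.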

HeLa = assay: Cytotoxicity against human HeLa cells by methylene blue staining method; summary of the method: as §1
[1] = Cytotoxicity against human HEPA 59T/VGH cells by methylene blue staining method; summary of the method: as §1

| SMILES | EC50 (KB) [µg/mL] | EC50 (HeLa) [µg/mL] | EC50 [1] [µg/mL] |
| --- | --- | --- | --- |
| C=C1C(=O)O[C@H]2/C=C(/C)[C@@H](O)C[C@H]3O[C@@]3(C)C[C@@H](OC(=O)/C(C)=C/C)[C@@H]12 [HELIANGIN] | 1.8 (≈ 4.97 µM) | 4.4 (≈ 12.1 µM) | 2 (≈ 5.52 µM) |
| C=C1C(=O)O[C@H]2/C=C(/C)[C@H](O)C[C@H]3O[C@@]3(C)C[C@@H](OC(=O)/C(C)=C/C)[C@@H]12 | 3.2 (≈ 8.83 µM) | 3.1 (≈ 8.55 µM) | 4.4 (≈ 12.1 µM) |
| COc1cccc2c1C(=O)c1c(O)c3c(c(O)c1C2=O)C[C@@](O)(C(=O)CO)C[C@@H]3O[C@H]1C[C@H](N)[C@H](O)[C@H](C)O1 [DOXORUBICIN] | 0.15 (≈ 0.276 µM) | 0.14 (≈ 0.258 µM) | 0.19 (≈ 0.35 µM) |
| C=C1C(=O)O[C@H]2/C=C(\C)C(=O)[C@@H]3O[C@H]3[C@](C)(O)C[C@@H](OC(=O)/C(C)=C/C)[C@@H]12 [EUPAKIRUNSIN E] | > 20 | > 20 | > 20 |
| C=C1C(=O)O[C@H]2/C=C(\C)[C@]3(O)CC[C@](C)(C[C@@H](OC(=O)/C(C)=C/C)[C@@H]12)O3 [EUPAKIRUNSIN D] | 4.8 (≈ 13.2 µM) | 5.8 (≈ 16 µM) | 5 (≈ 13.8 µM) |
| C=C1C(=O)O[C@H]2[C@H]1[C@H](OC(=O)/C(C)=C/C)CC(=C)[C@H](O)[C@@H]1O[C@@H]1[C@]1(C)O[C@H]21 [EUPAKIRUNSIN A] | 5.5 (≈ 14.6 µM) | 8.9 (≈ 23.6 µM) | 4.4 (≈ 11.7 µM) |
| C=C1C(=O)O[C@@H]2/C=C(\C)C(=O)/C=C/[C@](C)(O)C[C@@H](OC(=O)/C(C)=C/C)[C@@H]12 [EUPAHELIANGOLIDE A] | 3.5 (≈ 9.71 µM) | 3.3 (≈ 9.16 µM) | 3.5 (≈ 9.71 µM) |
| C=C1C(=O)O[C@H]2/C=C(/COC(C)=O)[C@@H](O)C[C@H]3O[C@@]3(C)C[C@@H](OC(=O)/C(C)=C/C)[C@@H]12 | 4.3 (≈ 10.2 µM) | 7.5 (≈ 17.8 µM) | 7 (≈ 16.6 µM) |
| C=C1C(=O)O[C@H]2/C=C(\C)[C@H](O)/C=C\[C@](C)(O)C[C@@H](OC(=O)/C(C)=C/C)[C@@H]12 [EUPAKIRUNSIN B] | > 20 | > 20 | > 20 |
| C=C1C(=O)O[C@H]2[C@H]1[C@H](OC(=O)/C(C)=C/C)C[C@H](C)[C@H](O)CC(=O)[C@]1(C)O[C@H]21 [EUPAKIRUNSIN C] | 8.1 (≈ 21.4 µM) | 7.1 (≈ 18.8 µM) | 8.6 (≈ 22.7 µM) |
